Test results as given in ChEMBL document CHEMBL4627348, “Synthesis of (1,3,4-thiadiazol-2-yl)-acrylamide derivatives as potential antitumor agents against acute leukemia cells” (Bioorg Med Chem Lett, 2020).
pIC50: −log10 of the molar value. Activity calls are given as the source filed them. The rule behind the calls is not given here.

Columns and labels:
[1] = system: HL-60; assay: Antiproliferative activity against human HL60 cells assessed as growth inhibition at 20 uM after 48 hrs by CCK-8 assay relative to control; format: functional; details: HL-60, 48 h, read-out: GI
Procedure, shortened: (§1)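 Single-dose screen at 20 μM in RS4;11 (human ALL), HL-60 (human promyelocytic leukemia) and HEK293T (normal-cell model). Cells exposed 48 h, viability read by CCK-8, growth inhibition ratio expressed relative to control.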

[2] = system: RS4-11; assay: Antiproliferative activity against human RS4:11 cells assessed as growth inhibition at 20 uM after 48 hrs by CCK-8 assay relative to control; format: functional; details: RS4-11, 48 h, read-out: GI; procedure, shortened: as §1
[3] = system: HEK-293T; assay: (§2) Cytotoxicity against HEK293T cells assessed as growth inhibition at 20 uM after 48 hrs by CCK8 assay relative to control; format: cell-based; details: human, hek-293t, 48 h, 20 µM; procedure, shortened: as §1
[4] = system: RS4-11; assay: Induction of apoptosis in human RS4:11 cells assessed as early apoptotic cells at 40 uM after 48 hrs by Annexin-V and 7-AAD staining based flow cytometric analysis (reference value: 2.56%); format: functional
[5] = system: RS4-11; assay: Induction of apoptosis in human RS4:11 cells assessed as increase in cleaved caspase-9 protein expression after 48 hrs by Western blot analysis; format: functional, cell-based
Procedure, shortened: (§3)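 RS4;11 cells treated 48 h at concentrations from 2.5 to 40 μM, DMSO as negative control. Western blot for full-length PARP (116 kDa) and cleaved PARP (89 kDa), plus cleaved caspase-3 and cleaved caspase-9.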

[6] = system: RS4-11; assay: Induction of apoptosis in human RS4:11 cells assessed as viable cells at 40 uM after 48 hrs by Annexin-V and 7-AAD staining based flow cytometric analysis (reference value: 94.06%); format: functional; details: RS4-11, 48 h, read-out: Activity
[7] = system: HL-60; assay: Antiproliferative activity against human HL60 cells assessed as growth inhibition after 48 hrs by CCK-8 assay; format: functional, cell-based; details: HL-60, 48 h
[8] = system: HEK-293T; assay: Cytotoxicity against human HEK293T cells assessed as growth inhibition after 48 hrs by CCK8 assay; format: cell-based
[9] = system: RS4-11; assay: Induction of apoptosis in human RS4:11 cells assessed as late apoptotic cells at 40 uM after 48 hrs by Annexin-V and 7-AAD staining based flow cytometric analysis (reference value: 2.71%); format: functional
[10] = system: RS4-11; assay: Induction of apoptosis in human RS4:11 cells assessed as increase in cleaved caspase-3 protein expression after 48 hrs by Western blot analysis; format: functional, cell-based; procedure, shortened: as §3
[11] = system: RS4-11; assay: Antiproliferative activity against human RS4:11 cells assessed as growth inhibition after 48 hrs by CCK-8 assay; format: functional, cell-based; details: RS4-11, 48 h
[12] = system: RS4-11; assay: Induction of apoptosis in human RS4:11 cells assessed as increase in cleaved PARP protein expression after 48 hrs by Western blot analysis; format: functional, cell-based; procedure, shortened: as §3
[13] = as §2; format: cell-based, HEK-293T; details: human, HEK293T cells; read-out: GI; procedure, shortened: as §1
[14] = system: RS4-11; assay: Induction of apoptosis in human RS4:11 cells assessed as necrotic cells at 40 uM after 48 hrs by Annexin-V and 7-AAD staining based flow cytometric analysis (reference value: 0.67%); format: functional
[15] = system: RS4-11; assay: Induction of apoptosis in human RS4:11 cells assessed as PARP degradation at 2.5 to 40 uM after 48 hrs by Western blot analysis; format: functional, cell-based; procedure, shortened: as §3
[16] = system: RS4-11; assay: Induction of apoptosis in human RS4:11 cells assessed as increase in cleaved PARP protein expression at 2.5 to 40 uM after 48 hrs by Western blot analysis; format: functional, cell-based; procedure, shortened: as §3
[17] = system: RS4-11; assay: Induction of mitochondrial membrane potential loss in human RS4:11 cells at 40 uM after 48 hrs by MitoSense Red staining based fluorescence assay; format: functional, cell-based
Procedure, shortened: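 RS4;11 cells exposed 48 h at 5–40 μM, DMSO as negative control. Stained with MitoSense Red and analysed by flow cytometry. Loss of mitochondrial membrane potential is read as a drop in Red2 fluorescence.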

[18] = system: RS4-11; assay: Induction of apoptosis in human RS4:11 cells assessed as viable cells at 0.5 uM after 48 hrs by Annexin-V and 7-AAD staining based flow cytometric analysis (reference value: 94.06%); format: functional; details: RS4-11, 48 h, read-out: Activity
[19] = system: RS4-11; assay: Induction of apoptosis in human RS4:11 cells assessed as late apoptotic cells at 0.5 uM after 48 hrs by Annexin-V and 7-AAD staining based flow cytometric analysis (reference value: 2.71%); format: functional
[20] = system: RS4-11; assay: Induction of apoptosis in human RS4:11 cells assessed as necrotic cells at 0.5 uM after 48 hrs by Annexin-V and 7-AAD staining based flow cytometric analysis (reference value: 0.67%); format: functional
[21] = system: HL-60; assay: Antiproliferative activity against human HL60 cells assessed as growth inhibition at 1 uM after 48 hrs by CCK-8 assay relative to control; format: functional; details: HL-60, 48 h, read-out: GI
Procedure, shortened: (§4)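 Positive-control reference compound run at 1 μM alongside the 20 μM screen. CCK-8 viability after 48 h exposure, inhibition ratio relative to control.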

[22] = system: RS4-11; assay: Antiproliferative activity against human RS4:11 cells assessed as growth inhibition at 1 uM after 48 hrs by CCK-8 assay relative to control; format: functional; details: RS4-11, 48 h, read-out: GI; procedure, shortened: as §4
[23] = system: RS4-11; assay: Induction of apoptosis in human RS4:11 cells assessed as early apoptotic cells at 0.5 uM after 48 hrs by Annexin-V and 7-AAD staining based flow cytometric analysis (reference value: 2.56%); format: functional

| Structure (SMILES) | pIC50 [7] | pIC50 [11] | inhibition of growth at 20 µM [1] [%] | inhibition of growth at 20 µM [2] [%] | growth inhibition (GI) [3] | pIC50 [8] | inhibition at 48 h, 20 µM [13] [%] | also measured |
| --- | --- | --- | --- | --- | --- | --- | --- | --- |
| N#C/C(=C\c1ccccc1OS(=O)(=O)c1ccc(F)cc1)C(=O)Nc1nnc(Cc2ccc(F)cc2)s1 | – | – | 13 | 59 | Non-Toxic | – | – | – |
| COc1ccccc1-c1nnc(NC(=O)/C(C#N)=C/c2cccc(OS(=O)(=O)c3ccc(C)cc3)c2)s1 | – | – | 73 | 41 | Non-Toxic | – | – | – |
| N#C/C(=C\c1ccccc1OS(=O)(=O)c1ccc([N+](=O)[O-])cc1)C(=O)Nc1nnc(Cc2cccc(F)c2)s1 | – | – | 18 | 65 | Non-Toxic | – | – | – |
| CC(=O)Nc1ccc(S(=O)(=O)Oc2cccc(/C=C(\C#N)C(=O)Nc3nnc(-c4cccs4)s3)c2)cc1 | 5.10 | < 4.70 | 71 | 33 | – | < 4.70 | 20 | – |
| N#C/C(=C\c1ccccc1OS(=O)(=O)c1ccccc1[N+](=O)[O-])C(=O)Nc1nnc(Cc2cccc(F)c2)s1 | – | – | 23 | 68 | Non-Toxic | – | – | – |
| COc1ccc(-c2nnc(NC(=O)/C(C#N)=C/c3cccc(OS(=O)(=O)c4ccc(C)cc4)c3)s2)cc1 | – | – | 73 | 79 | Non-Toxic | – | – | – |
| N#C/C(=C\c1ccccc1OS(=O)(=O)c1ccccc1[N+](=O)[O-])C(=O)Nc1nnc(Cc2cccc3ccccc23)s1 | – | – | 23 | 66 | Non-Toxic | – | – | – |
| N#C/C(=C\c1ccccc1OS(=O)(=O)c1ccc([N+](=O)[O-])cc1)C(=O)Nc1nnc(Cc2ccccc2)s1 | – | – | 20 | 57 | Non-Toxic | – | – | – |
| CC1(C)CCC(CN2CCN(c3ccc(C(=O)NS(=O)(=O)c4ccc(NCC5CCOCC5)c([N+](=O)[O-])c4)c(Oc4cnc5[nH]ccc5c4)c3)CC2)=C(c2ccc(Cl)cc2)C1 [VENETOCLAX] | – | – | – | – | – | – | – | viability at 0.5 µM [18]: 2.71%; Activity [19]: 83.27%; Activity [20]: 2.11%; inhibition of growth at 1 µM [21]: 98%; inhibition of growth at 1 µM [22]: 95%; Activity [23]: 11.91% |

Now from value to compound, other results behind:

| pIC50 [7] | pIC50 [11] | Structure (SMILES) | inhibition of growth at 20 µM [1] [%] | inhibition of growth at 20 µM [2] [%] | growth inhibition (GI) [3] | pIC50 [8] | inhibition at 48 h, 20 µM [13] [%] | also measured |
| --- | --- | --- | --- | --- | --- | --- | --- | --- |
| 5.39 | 5.92 | COc1ccc(S(=O)(=O)Oc2ccccc2/C=C(\C#N)C(=O)Nc2nnc(Cc3ccc(F)cc3)s2)cc1 | 100 | 76 | – | < 4.30 | 20 | Activity [4]: 5.88%; Activity [5]: Dose-dependent effect; viability at 40 µM [6]: 30.2%; Activity [9]: 61.84%; Activity [10]: Dose-dependent effect; Activity [12]: Dose-dependent effect; Activity [14]: 2.07%; Activity [15]: Active; Activity [16]: Active; Activity [17]: Active |
| 5.39 | 6.00 | COc1ccc(S(=O)(=O)Oc2ccccc2/C=C(\C#N)C(=O)Nc2nnc(Cc3ccc(C)cc3)s2)cc1 | 100 | 79 | – | < 4.30 | 28 | – |
| 4.96 | < 4.70 | N#C/C(=C\c1ccccc1OS(=O)(=O)c1ccc(OC(F)(F)F)cc1)C(=O)Nc1nnc(-c2cc3ccccc3[nH]2)s1 | 59 | 26 | – | 4.84 | 53 | – |
| 5.28 | 5.32 | COc1ccc(S(=O)(=O)Oc2ccccc2/C=C(\C#N)C(=O)Nc2nnc(-c3cccs3)s2)cc1 | 67 | 76 | – | < 4.70 | 40 | – |
| 5.41 | 5.92 | COc1ccc(S(=O)(=O)Oc2ccccc2/C=C(\C#N)C(=O)Nc2nnc(Cc3cccc(F)c3)s2)cc1 | 100 | 74 | – | < 4.30 | 29 | – |
| 5.08 | < 4.70 | COc1ccc(S(=O)(=O)Nc2cccc(/C=C(\C#N)C(=O)Nc3nnc(-c4cccs4)s3)c2)cc1 | 77 | 40 | – | < 4.70 | 21 | – |
| 5.24 | < 4.70 | Cc1ccc(S(=O)(=O)Oc2cccc(/C=C(\C#N)C(=O)Nc3nnc(C)s3)c2)cc1 | 71 | 28 | – | < 4.30 | 27 | – |
| 5.36 | 5.90 | COc1ccc(S(=O)(=O)Oc2ccccc2/C=C(\C#N)C(=O)Nc2nnc(Cc3ccc(Cl)cc3)s2)cc1 | 99 | 77 | – | < 4.30 | 26 | Activity [4]: 5%; Activity [5]: Dose-dependent effect; viability at 40 µM [6]: 16.2%; Activity [9]: 76.08%; Activity [10]: Dose-dependent effect; Activity [12]: Dose-dependent effect; Activity [14]: 2.68%; Activity [15]: Active; Activity [16]: Active; Activity [17]: Active |
| 5.51 | 6.08 | COc1ccc(Cc2nnc(NC(=O)/C(C#N)=C/c3ccccc3OS(=O)(=O)c3ccc(OC)cc3)s2)cc1 | 100 | 78 | – | < 4.30 | 30 | Activity [4]: 5.07%; Activity [5]: Dose-dependent effect; viability at 40 µM [6]: 19.7%; Activity [9]: 72.63%; Activity [10]: Dose-dependent effect; Activity [12]: Dose-dependent effect; Activity [14]: 2.58%; Activity [15]: Active; Activity [16]: Active; Activity [17]: Active |
